Published values pooled from the literature.
Each line is one published result; the experiments were not run side by side.
BRD2 BD2: Bromodomain-containing protein 2, BD2 (BRD2, Homo sapiens, UniProt P25440)
ADORA2B: Adenosine receptor A2b (ADORA2B, Homo sapiens, UniProt P29275)
Melanocortin receptor 3: Melanocortin receptor 3 (Mus musculus, UniProt P33033)

| SMILES | target | read-out | mode | technique | setting | measurement | value |
| --- | --- | --- | --- | --- | --- | --- | --- |
| CC(=O)N[C@H](C(=O)N1C[C@H](O)C[C@H]1C(=O)NCc1ccc(-c2scnc2C)cc1)C(C)(C)SCCCCCCNC(=O)C[C@@H]1N=C(c2ccc(Cl)cc2)c2c(sc(C)c2C)-n2c(C)nnc21 | BRD2 BD2 | binding | – | ITC | – | Kd | 0.094 µM |
| CCN1CCCn2c1nc1c2c(=O)n(C)c(=O)n1C | ADORA2B | ligand displacement | – | radioligand | cell membranes | Ki | > 10 µM |
| CCCCCCCC/C=C\CCCCCCCC(=O)SCCNC(=O)CCNC(=O)[C@H](O)C(C)(C)COP(=O)(O)OP(=O)(O)OC[C@H]1O[C@@H](n2cnc3c(N)ncnc32)[C@H](O)[C@@H]1OP(=O)(O)O | fadR (Vibrio cholerae, UniProt Q9KQU8) | binding | – | ITC | – | Kd | 0.006 µM |
| N=C(N)NCCC[C@H](NC(=O)[C@@H](N)CC(=O)O)C(=O)N[C@@H](Cc1ccccc1)C(=O)NCC(=O)O | Melanocortin receptor 3 | reporter gene | agonist | – | – | EC50 | > 100 µM |
| CC(C)CCCC(C)N1CCCn2c1nc1c2c(=O)n(C)c(=O)n1C (centres unmarked) | ADORA2B | ligand displacement | – | radioligand | cell membranes | Ki | > 10 µM |
| CCCCN1CCC(COC(=O)c2ccc(N)c(OCF)c2)CC1 | Beta-3 adrenergic receptor (ADRB3, Homo sapiens, UniProt P13945) | cell-free assay | – | radioligand | – | Ki | > 10 µM |
| CC(C)CN1CCCn2c1nc1c2c(=O)n(C)c(=O)n1C | ADORA2B | ligand displacement | – | radioligand | cell membranes | Ki | > 10 µM |
| COc1cc(Nc2ncc3c(n2)-c2ccc(Cl)cc2C(c2c(F)cccc2OC)=NC3)ccc1C(=O)O | Tyrosine-protein kinase Tec (TEC, Homo sapiens, UniProt P42680) | binding | – | – | lysate | Kd | 9.86 µM |
| N=C(N)NCCC[C@H](NC(=O)[C@H](CC(=O)O)NC(=O)[C@H](Cc1c[nH]c2ccccc12)NC(=O)[C@H](CCCNC(=N)N)NC(=O)[C@@H](N)Cc1ccccc1)C(=O)N[C@@H](Cc1ccccc1)C(=O)O | Melanocortin receptor 3 | reporter gene | agonist | – | – | EC50 | 20.4 µM |
| Cc1noc(C)c1-c1ccc(-c2nc3cnccn3c2NC(C)(C)C)cc1 | BRD2 BD2 | cell-free assay | – | competition with immobilised ligand | – | Kd | 0.095 µM |
| N=C(N)NCCC[C@H](NC(=O)[C@H](CC(=O)O)NC(=O)[C@H](Cc1c[nH]c2ccccc12)NC(=O)[C@H](CCCNC(=N)N)NC(=O)[C@H](Cc1ccccc1)NC(=O)[C@@H](N)Cc1c[nH]cn1)C(=O)N[C@@H](Cc1ccccc1)C(=O)O | Melanocortin receptor 3 | reporter gene | agonist | – | – | EC50 | 6.6 µM |
| Cc1ncsc1-c1ccc(CNC(=O)[C@@H]2C[C@H](O)CN2C(=O)[C@@H](NC(=O)C2(F)CC2)C(C)(C)C)c(OCCc2ccc(CN3CCN(c4cc(-c5ccccc5O)nnc4N)CC3)cc2)c1 | Protein polybromo-1, bromodomain (PBRM1, Homo sapiens, UniProt Q86U86) | binding | – | SPR | – | Kd | 1.2 µM |
| CCCCCN1CCCn2c1nc1c2c(=O)n(C)c(=O)n1C | ADORA2B | ligand displacement | – | radioligand | cell membranes | Ki | > 10 µM |
| N=C(N)NCCC[C@H](NC(=O)[C@H](CC(=O)O)NC(=O)[C@H](Cc1c[nH]c2ccccc12)NC(=O)[C@H](CCCNC(=N)N)NC(=O)[C@@H](N)Cc1ccccc1)C(=O)N[C@@H](Cc1ccccc1)C(=O)NCC(=O)O | Melanocortin receptor 3 | reporter gene | agonist | – | – | EC50 | > 100 µM |
